Assay type in all cases: functional
Assay [1] relates to Mus musculus. The assay can be described thus: Percentage of antagonism exerted by reserpine at 2 mg/kg.
For assay [2], the species on record is Mus musculus. The assay can be described thus: Antinociceptive effect determined before treatment in the mouse hotplate test. More on the design: unit not given beside the values. The method, boiled down: (§1)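 Male Swiss albino mice (23-30 g) were placed on a plate held at 52.5 ± 0.1 °C. Fore or hind paw licking was the endpoint. Latency was timed before dosing and at intervals up to 60 min after, with a 45 s cutoff. Mice scoring below 12 or over 18 s in the pretest were excluded. Compounds were given in saline or 1% CMC at 10 mL/kg sc or po.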

The subject of assay [3] is Mus musculus. Nature of the assay: Antinociceptive effect expressed as licking latency determined at 20 mg/kg after 15 minutes of subcutaneous administration in the mouse hotplate test. The method, boiled down: as §1
For assay [4], the system named is Mus musculus. Nature of the assay: Minimal nontoxic dose in the mouse hot plate method by subcutaneous administration. In general terms: In hot-plate and tail-flick tests a longer latency is read as antinociception.
The subject of assay [5] is Mus musculus. Nature of the assay: Antinociceptive effect expressed as licking latency determined at 20 mg/kg after 60 minutes of subcutaneous administration in the mouse hotplate test. The method, boiled down: as §1
Assay [6] has as its system Mus musculus. The assay can be described thus: Maximal analgesic dose required to cause antinociceptive effect in the mouse hot plate method by subcutaneous administration.
Assay [7] concerns Mus musculus. Nature of the assay: Antinociceptive effect expressed as licking latency determined at 20 mg/kg after 45 minutes of subcutaneous administration in the mouse hotplate test. The method, boiled down:
as §1

Assay [8] deals with Mus musculus. The assay can be described thus: Percentage of analgesic efficacy compared to morphine at 8 mg/kg. Summed up: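 Analgesic efficacy was measured in the mouse hot-plate test (52.5 °C, paw-licking latency) at the maximal analgesic dose. It is expressed as a percentage of the maximal effect of morphine (8 mg/kg sc), which is taken as 100%.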
The test system of assay [9] is Mus musculus. Nature of the assay: Antinociceptive effect expressed as licking latency determined at 20 mg/kg after 30 minutes of subcutaneous administration in the mouse hotplate test. Summed up:
as §1

Assay [10] concerns Mus musculus. Nature of the assay: Antinociceptive effect expressed as licking latency determined at 3 mg/kg after 30 minutes of subcutaneous administration in the mouse hotplate test. The method, boiled down: as §1
Assay [11] has as its system Mus musculus. Nature of the assay: Antinociceptive effect expressed as licking latency determined at 3 mg/kg after 15 minutes of subcutaneous administration in the mouse hotplate test. Summed up:
as §1

The test system of assay [12] is Mus musculus. The assay can be described thus: Antinociceptive effect expressed as licking latency determined at 3 mg/kg after 45 minutes of subcutaneous administration in the mouse hotplate test. Summed up:
as §1

Assay [13] relates to Mus musculus. Nature of the assay: Antinociceptive effect expressed as licking latency determined at 3 mg/kg after 60 minutes of subcutaneous administration in the mouse hotplate test. Summed up: as §1
Assay [14] deals with Mus musculus. Nature of the assay: Antinociceptive effect expressed as licking latency determined at 10 mg/kg after 30 minutes of oral administration in the mouse hotplate test. Summed up: as §1
Assay [15] concerns Mus musculus. Nature of the assay: Antinociceptive effect expressed as licking latency determined at 10 mg/kg after 45 minutes of oral administration in the mouse hotplate test. Summed up:
as §1

The subject of assay [16] is Mus musculus. The assay can be described thus: Maximal analgesic dose required to cause antinociceptive effect in the mouse hot plate method by oral administration.
For assay [17], the system named is Mus musculus. The assay can be described thus: Antinociceptive effect expressed as licking latency determined at 10 mg/kg after 60 minutes of oral administration in the mouse hotplate test. Summed up: as §1
Assay [18] has as its system Mus musculus. Nature of the assay: Antinociceptive effect expressed as licking latency determined at 10 mg/kg after 15 minutes of oral administration in the mouse hotplate test. The method, boiled down:
as §1

Assay [19] has as its system Mus musculus. Nature of the assay: Antinociceptive effect expressed as licking latency determined at 1 mg/kg after 30 minutes of subcutaneous administration in the mouse hotplate test. Summed up:
as §1

For assay [20], the system named is Mus musculus. The assay can be described thus: Antinociceptive effect expressed as licking latency determined at 1 mg/kg after 15 minutes of subcutaneous administration in the mouse hotplate test. Summed up: as §1
The test system of assay [21] is Mus musculus. The assay can be described thus: Antinociceptive effect expressed as licking latency determined at 1 mg/kg after 60 minutes of subcutaneous administration in the mouse hotplate test. The method, boiled down: as §1
Assay [22] relates to Mus musculus. Nature of the assay: Antinociceptive effect expressed as licking latency determined at 1 mg/kg after 45 minutes of subcutaneous administration in the mouse hotplate test. Summed up:
as §1

Assay [23] has as its system Mus musculus. The assay can be described thus: Antinociceptive effect expressed as licking latency determined at 6 mg/kg after 30 minutes of subcutaneous administration in the mouse hotplate test. Summed up: as §1
Assay [24] deals with Mus musculus. Nature of the assay: Antinociceptive effect expressed as licking latency determined at 6 mg/kg after 60 minutes of subcutaneous administration in the mouse hotplate test. Summed up: as §1
For assay [25], the system named is Mus musculus. The assay can be described thus: Antinociceptive effect expressed as licking latency determined at 6 mg/kg after 45 minutes of subcutaneous administration in the mouse hotplate test. The method, boiled down: as §1
Assay [26] concerns Mus musculus. The assay can be described thus: Antinociceptive effect expressed as licking latency determined at 6 mg/kg after 15 minutes of subcutaneous administration in the mouse hotplate test. The method, boiled down: as §1
Assay [27] relates to Mus musculus. Nature of the assay: Antinociceptive effect expressed as licking latency determined at 8 mg/kg after 45 minutes of subcutaneous administration in the mouse hotplate test. Summed up:
(§2)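 Male Swiss albino mice (23-30 g), acclimatised 24 h at 23 ± 1 °C. Dosed sc in 10 mL kg⁻¹ of saline, 1% carboxymethylcellulose, or saline + DMSO 2:1 vehicle. Placed on a 52.5 ± 0.1 °C hot plate, timed to fore or hind paw licking. Pretest latency had to be 12–18 s. Cutoff was 45 s. Latency was read before dosing and at 15, 30, 45 and 60 min after.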

Assay [28] has as its system Mus musculus. Nature of the assay: Antinociceptive effect expressed as licking latency determined at 8 mg/kg after 30 minutes of subcutaneous administration in the mouse hotplate test. The method, boiled down:
as §2

In assay [29] the test system is Mus musculus. The assay can be described thus: Antinociceptive effect expressed as licking latency determined at 8 mg/kg after 15 minutes of subcutaneous administration in the mouse hotplate test. Summed up:
as §2

Assay [30] relates to Mus musculus. The assay can be described thus: Antinociceptive effect expressed as licking latency determined at 8 mg/kg after 60 minutes of subcutaneous administration in the mouse hotplate test. Summed up: as §2

As for `Cc1noc2c(-c3ccccc3)nn(CCCN3CCN(c4cccc(Cl)c4)CC3)c(=O)c12`, the Antagonism with Mus musculus [1] is given as 100%. Further, the Activity in the assay listed under Mus musculus [2] was 14.6. In addition, the Licking latency is given as 19.6 in the assay with Mus musculus [3], 29.3 in the assay with Mus musculus [5], 31.2 in the assay with Mus musculus [7] and 34.5 with Mus musculus [9]. In the assay on Mus musculus [4], this compound displayed an MNTD of 60 mg/kg. The same compound registered an MAD in the assay with Mus musculus [6] of 0.3 mg/kg. This compound also showed an Analgesic effect in the assay with Mus musculus [8] of 104%.
In the assay with Mus musculus [1], `CC(=O)c1c(C)nn(CCCN2CCN(c3cccc(Cl)c3)CC2)c(=O)c1N` yielded an Antagonism of 0%. Besides, the Licking latency is recorded as 33.2 in the assay with Mus musculus [10], 23.7 in the assay on Mus musculus [11], 34.3 in the assay on Mus musculus [12] and 32.7 in the assay on Mus musculus [13]. Moreover, the Activity in the assay listed under Mus musculus [2] was found to be 15.5. Also, in the assay with Mus musculus [4], the MNTD amounted to 20 mg/kg. This compound yielded an MAD in the assay with Mus musculus [6] of 0.1 mg/kg. The compound further showed an Analgesic effect in the assay on Mus musculus [8] of 100%.
Turning to `Cc1onc2c(=O)n(CCCN3CCN(c4cccc(Cl)c4)CC3)nc(-c3ccccc3)c12`, the Licking latency in the assay with Mus musculus [14] came to 25.1; in the assay on Mus musculus [15], 19.1; in the assay with Mus musculus [17], 16.6; in the assay with Mus musculus [18], 20.8. For the same compound, the Antagonism in the assay with Mus musculus [1] was 94%. In the assay filed under Mus musculus [2], this compound registered an Activity of 15.1. This compound also yielded an MNTD in the assay on Mus musculus [4] of 50 mg/kg. In the assay with Mus musculus [16], this compound registered an MAD of 1 mg/kg. Besides, in the assay on Mus musculus [8], the Analgesic effect is given as 75%.
Turning to `CCOC(=O)c1nn(CCCN2CCN(c3cccc(Cl)c3)CC2)c(=O)c2noc(C)c12`, in the assay on Mus musculus [1], the Antagonism is listed as 0%. In the assay listed under Mus musculus [2], the Activity was 16. The Licking latency with Mus musculus [3] turned out to be 22.2; in the assay on Mus musculus [5], 17.8; in the assay with Mus musculus [7], 23.2; in the assay with Mus musculus [9] it was 23.8. The compound further registered an MNTD in the assay on Mus musculus [4] of 40 mg/kg. Besides, the MAD with Mus musculus [6] amounted to 10 mg/kg. In the assay on Mus musculus [8], this compound returned an Analgesic effect of 71%.
`C=Cc1c(C)nn(CCCN2CCN(c3cccc(Cl)c3)CC2)c(=O)c1N` came in with an Antagonism with Mus musculus [1] of 61%. In the assay filed under Mus musculus [2], this compound had an Activity of 14.2. The Licking latency in the assay on Mus musculus [19] is given as 33.5; with Mus musculus [20] it was 21.3; in the assay on Mus musculus [21] it was 22.6; in the assay on Mus musculus [22] it was 28.2. In the assay with Mus musculus [4], this compound came in with an MNTD of 20 mg/kg. In addition, in the assay on Mus musculus [6], the MAD came out at 0.1 mg/kg. The same compound came in with an Analgesic effect with Mus musculus [8] of 100%.
For `Cc1nn(CCCN2CCN(c3cccc(Cl)c3)CC2)c(=O)c(N)c1C(C)O` (configuration not stated), in the assay on Mus musculus [1], the Antagonism is 100%. Besides, the Licking latency worked out at 33.7 with Mus musculus [23], 23.3 in the assay on Mus musculus [24], 29.3 in the assay with Mus musculus [25] and 22.4 with Mus musculus [26]. The same compound showed an Activity in the assay filed under Mus musculus [2] of 14.5. Further, the MNTD with Mus musculus [4] is 40 mg/kg. In the assay on Mus musculus [6], this compound gave an MAD of 0.3 mg/kg. Also, the Analgesic effect in the assay on Mus musculus [8] is given as 101%.
Turning to `Cc1nn(CCCN2CCN(c3cccc(Cl)c3)CC2)c(=O)c2noc(C)c12`, the Antagonism in the assay with Mus musculus [1] is listed as 92%. For the same compound, the Activity in the assay filed under Mus musculus [2] came out at 16.6. Besides, the Licking latency with Mus musculus [3] is 18; in the assay with Mus musculus [5] it was 17.6; with Mus musculus [7] it was 22.6; with Mus musculus [9], 24. This compound also yielded an MNTD in the assay on Mus musculus [4] of 40 mg/kg. The compound further registered an MAD with Mus musculus [6] of 10 mg/kg. The Analgesic effect in the assay on Mus musculus [8] is reported as 72%.
With `CN1CC[C@]23c4c5ccc(O)c4O[C@H]2[C@@H](O)C=C[C@H]3[C@H]1C5` [MORPHINE], in the assay on Mus musculus [1], the Antagonism is 0%. For the same compound, the Licking latency was determined as 26.4 in the assay on Mus musculus [27], 28.7 in the assay on Mus musculus [28], 24.5 in the assay on Mus musculus [29] and 23.8 in the assay with Mus musculus [30]. The compound also came in with an Activity in the assay filed under Mus musculus [2] of 14.6. The compound also showed an MNTD in the assay on Mus musculus [4] of 30 mg/kg. In the assay on Mus musculus [6], this compound returned an MAD of 0.2 mg/kg. In the assay with Mus musculus [8], this compound gave an Analgesic effect of 100%.
